The values below come from ChEMBL document CHEMBL3421622, “New organochalcogen multitarget drug: synthesis and antioxidant and antitumoral activities of chalcogenozidovudine derivatives” (J Med Chem, 2015).

Series [1] can be described thus: Antioxidant activity assessed as thiol peroxidase-like activity assessed as time required to oxidize 50% of benzenethiol during reduction of hydrogen peroxide measured for 180 secs by UV spectroscopic analysis. Conditions: 0.05 h.
The test system of another series is Brain. The series can be described thus: Antioxidant activity in Wistar rat brain assessed as inhibition of TBARS formation at 200 uM after 60 mins by spectrophotometric method relative to control. Format: functional. In a few lines: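 Adult male Wistar rat brain (250−350 g) homogenized 1:10 w/v in 10 mM Tris-HCl pH 7.4 and spun at 2000 rpm for 10 min; low-speed supernatant (S1) used. Blank lacked Fe. TBARS read at 532 nm against MDA standard. Three experiments.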

Series [2] deals with Liver. The series can be described thus: Toxicity in rat liver slices assessed as change in ALT release relative to control. To be noted: in vitro.
The subject of series [3] is 5637. Put plainly: Upregulation of caspase-9 mRNA expression in human 5637 cells at 100 uM after 48 hrs by real-time PCR analysis relative to control. The series is classed as functional, cell-based. In a few lines: (§1)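 5637 cells seeded at 2 × 10^5 per well and grown 24 h. Treated with 50 or 100 μM for 48 h, washed in PBS, RNA extracted. Bax, Bcl-2, caspase-9 and survivin mRNA measured by real-time PCR; Bax:Bcl-2 ratio derived. Experiments in triplicate.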

Series [4] relates to 5637. Put plainly: Induction of apoptosis in human 5637 cells assessed as ratio of Bax mRNA to Bcl2 mRNA level at 50 uM after 48 hrs by real-time PCR analysis (reference value: 0.08 to 0.13). The series is classed as functional. In a few lines: as §1
A general note: Real-time PCR tracks product formation cycle by cycle.

For series [5], the system named is 5637. The series can be described thus: Induction of apoptosis in human 5637 cells assessed as ratio of Bax mRNA to Bcl2 mRNA level at 100 uM after 48 hrs by real-time PCR analysis (reference value: 0.08 to 0.13). The series is classed as functional. In a few lines:
as §1

Series [6] is described as follows: Antioxidant activity assessed as thiol peroxidase-like activity assessed as time required to oxidize 50% of benzenethiol during reduction of hydrogen peroxide measured for 180 secs by UV spectroscopic analysis relative to control. Conditions: 0.05 h.
For series [7], the system named is 5637. The series can be described thus: Cytotoxicity against human 5637 cells assessed as growth inhibition after 48 hrs by MTT assay. Format: functional, cell-based. To be noted: Homo sapiens, 5637, 48 h. In a few lines: (§2)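 5637 cells in log phase, seeded at 2 × 10^4 per well and grown 24 h. Exposed for 24, 48 or 72 h to 200−12.5 μM in DMSO (final ≤0.25%, vehicle group included). MTT added for 3 h, formazan dissolved in DMSO, read at 492 nm. Growth inhibition = [1 − Abs treated/Abs control] × 100%. […] Three independent experiments.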
In general terms: Tetrazolium dyes change colour on reduction, which living cells bring about.

Series [8] relates to 5637. The series can be described thus: Downregulation of Bcl2 mRNA expression in human 5637 cells at 100 uM after 48 hrs by real-time PCR analysis relative to control. The series is classed as functional, cell-based. In a few lines:
as §1

For series [9], the system named is Liver. The series can be described thus: Toxicity in rat liver assessed as effect on cell viability at 50 to 200 uM after 2 hrs by MTT reduction assay relative to control. In a few lines: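 Liver slices from healthy adult rats preincubated 10 min in Krebs Ringer pH 7.4. Compound added to 200, 100 or 50 μM final for 2 h at 37 °C. MTT (5 mg/mL) added for 30 min at 37 °C, formazan dissolved in DMSO, absorbance read at 570 and 700 nm. Expressed as % of untreated; three experiments.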

Series [10] deals with 5637. The series can be described thus: Induction of apoptosis in human 5637 cells assessed as DNA fragmentation at 50 to 100 uM after 48 hrs by TUNEL assay relative to control. Format: functional, cell-based. In a few lines: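 5637 cells treated 48 h, then collected and fixed. TdT-mediated BrdU labelling of fragmented DNA, detected with TMR-anti-BrdU after 30 min staining in the dark at room temperature. TUNEL-positive cells counted by flow cytometry.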

The subject of series [11] is 5637. The series can be described thus: Induction of apoptosis in human 5637 cells assessed as early and late apoptotic cells at 100 uM after 48 hrs by annexin V-PE/7-AAD staining-based flow cytometric analysis (reference value: 7.36%). Format: functional. Background: In flow cytometry, cells or beads pass a laser one at a time.
For series [12], the system named is 5637. The series can be described thus: Cytotoxicity against human 5637 cells assessed as growth inhibition at 50 uM after 48 hrs by MTT assay relative to control. The series is classed as functional. To be noted: Homo sapiens, 5637, 48 h; read-out: GI. In a few lines: as §2
Series [13] concerns 5637. Put plainly: Downregulation of survivin mRNA expression in human 5637 cells at 100 uM after 48 hrs by real-time PCR analysis relative to control. Format: functional, cell-based. In a few lines: as §1
For series [14], the system named is Liver. The series can be described thus: Toxicity in rat liver assessed as change in AST release relative to control. Format: tissue-based.
For series [15], the system named is 5637. The series can be described thus: Cytotoxicity against human 5637 cells assessed as dead cells at 100 uM after 48 hrs by calcein/ethidium bromide staining-based fluorescence microscopic analysis relative to control. Format: functional, cell-based. In a few lines: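 5637 bladder carcinoma cells (DMEM, 10% FBS) seeded at 2 × 10^4 per well and grown 24 h. Exposed to 100 or 50 μM compound for 48 h. Washed, then stained with calcein (live, green) and ethidium homodimer (dead, red). Scored by multicolor fluorescence microscopy.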

In series [16] the test system is 5637. The series can be described thus: Induction of apoptosis in human 5637 cells at 50 uM after 48 hrs by annexin V-PE/7-AAD staining-based flow cytometric analysis (reference value: 7.36%). Format: functional.
Series [17] concerns 5637. Put plainly: Cytotoxicity against human 5637 cells assessed as growth inhibition at 12.5 to 200 uM after 48 hrs by MTT assay relative to control. Format: functional. In a few lines:
as §2

Series [18] has as its system 5637. Put plainly: Cytotoxicity against human 5637 cells assessed as growth inhibition at 100 to 200 uM after 48 hrs by MTT assay relative to control. Format: functional. In a few lines: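 5637 bladder carcinoma cells in DMEM with 10% FBS, seeded 2 × 10^4/well, grown 24 h at 37 °C, 5% CO2. Exposed to 200–12.5 μM from DMSO stocks (final DMSO ≤0.25%, solvent control) for 48 h. MTT added for 3 h, formazan dissolved in DMSO, read at 492 nm. Growth inhibition = [1 − Abs treated/Abs control] × 100%. Three independent experiments.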

pIC50: −log10 of the molar value. The source made the active and inactive calls. The rule behind the calls is not given here. Some results are limits rather than exact numbers.

Turning to `Cc1cn([C@H]2C[C@H](N=[N+]=[N-])[C@@H](C[Se]c3cccc4ccccc34)O2)c(=O)[nH]c1=O`, in series [1], the t50 was found to be 66.3 min. The inhibition (commonly how much of the control response was suppressed) at 200 µM with Brain (1 h) stood at 80%.
Turning to `Cc1ccc([Se]C[C@H]2O[C@@H](n3cc(C)c(=O)[nH]c3=O)C[C@@H]2N=[N+]=[N-])cc1`, the Activity result in the series on Liver [2] is given as “Non-toxic”; in the series with Liver [9], “Non-toxic”; with 5637 [11] it was 89.6%; in the series on Liver [14], “Non-toxic”. In addition, the result with 5637 [3], in the series with 5637 [8], in the series on 5637 [10] and in the series with 5637 [13] was Active. Moreover, the t50 in series [1] is 22.5 min. Also, the values for the Ratio in the series on 5637 [4] and in the series with 5637 [5] were 0.5 and 19.4, respectively. The “fold change (FC)” value in series [6] is reported as 4. Further, the pIC50 (commonly −log10 of the IC50, conventionally taken in molar units) in the series with 5637 [7] was 4.29. Also, the inhibition of growth at 50 µM in the series with 5637 [12] was determined as 50%. In addition, the inhibition entry with Brain is “Active”.
In the case of `Cc1cc(C)c([Se]C[C@H]2O[C@@H](n3cc(C)c(=O)[nH]c3=O)C[C@@H]2N=[N+]=[N-])c(C)c1`, the t50 in [1] was found to be 97.5 min. The inhibition result with Brain is “Active”.
Turning to `Cc1cn([C@H]2C[C@H](N=[N+]=[N-])[C@@H](C[Se]c3ccc(Cl)cc3)O2)c(=O)[nH]c1=O`, the Activity entry is reported as “Non-toxic” in the series with Liver [2]; “Non-toxic” with Liver [9]; 71.12% in the series with 5637 [16]; 92.8% in the series with 5637 [11]; “Non-toxic” with Liver [14]. The result in the series with 5637 [3], in the series with 5637 [15], in the series on 5637 [8], in the series on 5637 [10] and in the series on 5637 [13] was Active. In addition, in series [1], the t50 is 15.2 min. In addition, the Ratio in the series with 5637 [4] came out at 0.9; in the series with 5637 [5] it was 4.8. Besides, the “fold change (FC)” value in [6] came out at 4. For the same molecule, in the series with 5637 [7], the pIC50 is 4.39. The inhibition of growth at 50 µM in the series on 5637 [12] worked out at 50%. Besides, the inhibition entry with Brain is “Active”.
As to `Cc1cn([C@H]2C[C@H](N=[N+]=[N-])[C@@H](CO)O2)c(=O)[nH]c1=O` [ZIDOVUDINE], the results for the Activity result in the series on Liver [2], with 5637 [16] and in the series with Liver [14] were “Non-toxic”, 7.74% and “Non-toxic”, respectively. Also, the t50 in series [1] came to 66.5 min. Moreover, in the series with 5637 [7], the pIC50 was 5.15. The “growth inhibition (GI)” value in the series with 5637 [17] is >50%. The outcome in the series on 5637 [15] and in the series with 5637 [10] was inactive. In the series on 5637 [8], the outcome was Active. Also, the inhibition of growth at 50 µM in the series with 5637 [12] is 50%.
With `Cc1cn([C@H]2C[C@H](N=[N+]=[N-])[C@@H](C[Se]c3ccccc3)O2)c(=O)[nH]c1=O`, the Activity entry with Liver [2] was “Non-toxic”; in the series on Liver [9], “Non-toxic”; in the series on 5637 [11], 90.74%; in the series on Liver [14], “Non-toxic”. Also, the “growth inhibition (GI)” value in the series with 5637 [18] is >50%. The outcome in the series with 5637 [3], in the series with 5637 [8], with 5637 [10] and in the series with 5637 [13] was Active. In series [1], the t50 was determined as 56.4 min. Besides, the Ratio in the series on 5637 [4] turned out to be 1.45; with 5637 [5] it was 10.6. Further, in the series with 5637 [7], the pIC50 is 4.10. Besides, the inhibition entry in the series on Brain is “Active”.
